In ChEMBL document CHEMBL3808334, “Synthesis and in vitro evaluation of novel triazine analogues as anticancer agents and their interaction studies with bovine serum albumin” (Eur J Med Chem, 2016):

Legend:
Assay type in all cases: functional
NCI/ADR-RES [1] = assay: Growth inhibition of human NCI/ADR-RES cells assessed as cell growth at 10^-6 M incubated for 48 hrs by sulforhodamine B assay; conditions: read-out: Activity
[2] = Growth inhibition of human leukemia cells incubated for 48 hrs by sulforhodamine B assay; conditions: Leukemia cell; for CC50: read-out: LC50 (the source's name)
Malme-3M = assay: Growth inhibition of human MALME-3M cells assessed as cell growth at 10^-5 M incubated for 48 hrs by sulforhodamine B assay; conditions: read-out: Activity
HT-29 [3] = assay: Growth inhibition of human HT-29 cells assessed as cell growth at 10 uM incubated for 48 hrs by sulforhodamine B assay; conditions: HT-29, 48 h, read-out: Activity
[4] = Growth inhibition of human HOP62 cells assessed as cell growth at 10^-4 M incubated for 48 hrs by sulforhodamine B assay; conditions: HOP-62, 48 h, read-out: Activity
[5] = Growth inhibition of human OVCAR3 cells assessed as cell growth at 10^-7 M incubated for 48 hrs by sulforhodamine B assay; conditions: OVCAR-3, 48 h, read-out: Activity
[6] = Growth inhibition of human SW620 cells assessed as cell growth at 10^-7 M incubated for 48 hrs by sulforhodamine B assay; conditions: SW-620, 48 h, read-out: Activity
NCI-H226 [7] = assay: Growth inhibition of human NCI-H226 cells assessed as cell growth at 10^-7 M incubated for 48 hrs by sulforhodamine B assay; conditions: NCI-H226, 48 h, read-out: Activity
[8] = Growth inhibition of human OVCAR8 cells assessed as cell growth at 10^-6 M incubated for 48 hrs by sulforhodamine B assay; conditions: OVCAR-8, 48 h, read-out: Activity
HT-29 [9] = assay: Growth inhibition of human HT-29 cells assessed as cell growth at 10^-8 M incubated for 48 hrs by sulforhodamine B assay; conditions: HT-29, 48 h, read-out: Activity
[10] = Growth inhibition of human BT549 cells assessed as cell growth at 10^-6 M incubated for 48 hrs by sulforhodamine B assay; conditions: BT-549, 48 h, read-out: Activity
In short: (§1)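 Five-dose assay: five concentrations from 10-fold or ½-log serial dilutions. Cells are plated at 5,000–40,000 per well according to doubling time, grown 24 h, then exposed 48 h at 37 °C, 5% CO₂. Fixed with cold 50% TCA (final addition) for 60 min at 4 °C and stained with 0.4% SRB in 1% acetic acid. Bound dye is solubilized in 10 mM Tris base and read at 515 nm. GI₅₀ is where [(Ti−Tz)/(C−Tz)]×100 = 50, with a time-zero plate as Tz.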

NCI/ADR-RES [11] = assay: Growth inhibition of human NCI/ADR-RES cells assessed as cell growth at 10^-4 M incubated for 48 hrs by sulforhodamine B assay; conditions: read-out: Activity
786-0 = assay: Growth inhibition of human 786-0 cells assessed as cell growth at 10^-7 M incubated for 48 hrs by sulforhodamine B assay; conditions: 786-0, 48 h, read-out: Activity; in short: as §1
SK-MEL-5 = assay: Growth inhibition of human SK-MEL-5 cells incubated for 48 hrs by sulforhodamine B assay; conditions: SK-MEL-5, 48 h
In short: (§2)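 Cells were plated at 5,000–40,000 per well according to doubling time and preincubated 24 h at 37 °C in 5% CO2; time-zero plates were then TCA-fixed. Five concentrations (10-fold or ½-log dilutions, DMSO stock) were incubated 48 h. Cells were TCA-fixed, stained with 0.4% SRB and read at 515 nm. GI50 was taken where [(Ti−Tz)/(C−Tz)]×100 = 50.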

MDA-MB-468 = assay: Growth inhibition of human MDA-MB-468 cells assessed as cell growth at 10^-6 M incubated for 48 hrs by sulforhodamine B assay; conditions: MDA-MB-468, 48 h, read-out: Activity
MDA-MB-231 = assay: Growth inhibition of human MDA-MB-231 cells assessed as cell growth at 10^-6 M incubated for 48 hrs by sulforhodamine B assay; conditions: MDA-MB-231, 48 h, read-out: Activity
U-251 = assay: Growth inhibition of human U251 cells assessed as cell growth at 10^-5 M incubated for 48 hrs by sulforhodamine B assay; conditions: U-251, 48 h, read-out: Activity
[12] = Growth inhibition of human SKOV3 cells assessed as cell growth at 10^-4 M incubated for 48 hrs by sulforhodamine B assay; conditions: SK-OV-3, 48 h, read-out: Activity
[13] = Growth inhibition of human SF268 cells assessed as cell growth at 10^-4 M incubated for 48 hrs by sulforhodamine B assay; conditions: SF-268, 48 h, read-out: Activity
[14] = Growth inhibition of human Hs 578T cells assessed as cell growth at 10 uM incubated for 48 hrs by sulforhodamine B assay; conditions: read-out: Activity
[15] = Growth inhibition of human Caki1 cells assessed as cell growth at 10^-5 M incubated for 48 hrs by sulforhodamine B assay; conditions: CAKI-1, 48 h, read-out: Activity
In short: (§3)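 Cells seeded at 5,000–40,000/well according to doubling time and preincubated 24 h at 37 °C, 5% CO2. Time-zero plates were TCA-fixed. DMSO concentrate was diluted in medium with 50 µg/ml gentamicin to give five concentrations (10-fold or ½ log steps), then exposed 48 h. Cells were TCA-fixed, stained with 0.4% SRB and read at 515 nm. Percent growth was taken against time-zero and control; GI50, TGI and LC50 derived.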

SN12C = assay: Growth inhibition of human SN12C cells assessed as cell growth at 10^-4 M incubated for 48 hrs by sulforhodamine B assay; conditions: read-out: Activity
ACHN = assay: Growth inhibition of human ACHN cells assessed as cell growth at 10^-4 M incubated for 48 hrs by sulforhodamine B assay; conditions: read-out: Activity; in short: as §1
[16] = Growth inhibition of human melanoma cells incubated for 48 hrs by sulforhodamine B assay; conditions: Melanoma cell; for CC50: read-out: LC50 (the source's name)
NCI-H226 [17] = assay: Growth inhibition of human NCI-H226 cells incubated for 48 hrs by sulforhodamine B assay; conditions: NCI-H226, 48 h; in short: as §2
[18] = Growth inhibition of human SNB75 cells assessed as cell growth at 10^-7 M incubated for 48 hrs by sulforhodamine B assay; conditions: SNB-75, 48 h, read-out: Activity
MDA-MB-435 = assay: Growth inhibition of human MDA-MB-435 cells assessed as cell growth at 10^-8 M incubated for 48 hrs by sulforhodamine B assay; conditions: MDA-MB-435, 48 h, read-out: Activity
[19] = Growth inhibition of human HOP62 cells incubated for 48 hrs by sulforhodamine B assay; conditions: HOP-62, 48 h; in short: as §3
[20] = read-out: LC50 (the source's name)
[21] = read-out: pLC50 (the source's name) (converted)

Clc1ccc(-c2nc(Nc3ccc(-c4nc5ccccc5[nH]4)cc3)nc(N3CCOCC3)n2)cc1
growth at 1 µM (NCI/ADR-RES [1]): 37% | GI50 [2]: 0.19 µM | TGI [2]: 0.58 µM | CC50 [2]: > 100 µM | growth at 10 µM (Malme-3M): -78% | growth at 10 µM (HT-29 [3]): -78.6% | growth at 100 µM [4]: -26% | growth at 0.1 µM [5]: 97% | growth at 0.1 µM [6]: 95% | growth at 0.1 µM (NCI-H226 [7]): 106% | growth at 1 µM [8]: 57% | growth at 0.01 µM (HT-29 [9]): 104% | growth at 1 µM [10]: 86% | growth at 100 µM (NCI/ADR-RES [11]): -7% | growth at 0.1 µM (786-0): 92% | GI50 (SK-MEL-5; read-out: GI50): 1.69 µM | CC50 (SK-MEL-5; [20]): 5.79 µM | TGI (SK-MEL-5; read-out: TGI): 3.13 µM | GI50 (SK-MEL-5; read-out: pGI50 (converted)): 1.7 µM | CC50 (SK-MEL-5; [21]): 5.75 µM | TGI (SK-MEL-5; read-out: pTGI (converted)): 3.16 µM | growth at 1 µM (MDA-MB-468): 25% | growth at 1 µM (MDA-MB-231): -55% | growth at 10 µM (U-251): -92% | growth at 100 µM [12]: -50% | growth at 100 µM [13]: -24% | growth at 10 µM [14]: -40.2% | growth at 10 µM [15]: -99% | growth at 100 µM (SN12C): -14% | growth at 100 µM (ACHN): -30% | GI50 [16]: 1.07 µM | TGI [16]: 2.48 µM | CC50 [16]: 5.79 µM | GI50 (NCI-H226 [17]; read-out: GI50): 2.11 µM | TGI (NCI-H226 [17]; read-out: TGI): 4.44 µM | GI50 (NCI-H226 [17]; read-out: pGI50 (converted)): 2.09 µM | TGI (NCI-H226 [17]; read-out: pTGI (converted)): 4.47 µM | growth at 0.1 µM [18]: 79% | growth at 0.01 µM (MDA-MB-435): 100% | GI50 ([19]; read-out: GI50): 1.4 µM | TGI ([19]; read-out: TGI): 3.04 µM | GI50 ([19]; read-out: pGI50 (converted)): 1.41 µM | TGI ([19]; read-out: pTGI (converted)): 3.02 µM

c1ccc2[nH]c(-c3ccc(Nc4nc(N5CCCCC5)nc(N5CCOCC5)n4)cc3)nc2c1
growth at 1 µM (NCI/ADR-RES [1]): 95% | GI50 [2]: 2.37 µM | TGI [2]: 6.5 µM | CC50 [2]: > 100 µM | growth at 10 µM (Malme-3M): -80% | growth at 10 µM (HT-29 [3]): -28.1% | growth at 100 µM [4]: -55% | growth at 0.1 µM [5]: 104% | growth at 0.1 µM [6]: 92% | growth at 0.1 µM (NCI-H226 [7]): 84% | growth at 1 µM [8]: 93% | growth at 0.01 µM (HT-29 [9]): 105% | growth at 1 µM [10]: 89% | growth at 100 µM (NCI/ADR-RES [11]): -10% | growth at 0.1 µM (786-0): 97% | GI50 (SK-MEL-5; read-out: GI50): 1.78 µM | CC50 (SK-MEL-5; [20]): 6.11 µM | TGI (SK-MEL-5; read-out: TGI): 3.3 µM | GI50 (SK-MEL-5; read-out: pGI50 (converted)): 1.78 µM | CC50 (SK-MEL-5; [21]): 6.17 µM | TGI (SK-MEL-5; read-out: pTGI (converted)): 3.31 µM | growth at 1 µM (MDA-MB-468): 106% | growth at 1 µM (MDA-MB-231): 92% | growth at 100 µM [12]: -67% | growth at 100 µM [13]: -11% | growth at 10 µM [14]: -12.6% | growth at 10 µM [15]: -55% | growth at 100 µM (SN12C): -12% | growth at 100 µM (ACHN): 1% | GI50 [16]: 1.95 µM | TGI [16]: 4.18 µM | CC50 [16]: 11.8 µM | GI50 (NCI-H226 [17]; read-out: GI50): 3.2 µM | CC50 (NCI-H226 [17]; [20]): > 100 µM | TGI (NCI-H226 [17]; read-out: TGI): 17.7 µM | GI50 (NCI-H226 [17]; read-out: pGI50 (converted)): 3.16 µM | CC50 (NCI-H226 [17]; [21]): > 100 µM | TGI (NCI-H226 [17]; read-out: pTGI (converted)): 17.8 µM | growth at 0.1 µM [18]: 74% | growth at 0.01 µM (MDA-MB-435): 96% | GI50 ([19]; read-out: GI50): 1.92 µM | LC50 ([19]; read-out: LC50): 9.73 µM | TGI ([19]; read-out: TGI): 4.32 µM | GI50 ([19]; read-out: pGI50 (converted)): 1.91 µM | LC50 ([19]; read-out: pLC50 (converted)): 9.77 µM | TGI ([19]; read-out: pTGI (converted)): 4.37 µM
